PubChem BioAssay AID624204 (Sanford-Burnham Center for Chemical Genomics, 2012)
Hit rate of the full screen: of about 360,000 compounds, about 770 (0.21%) were called active.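 Rule for the calls: active = inhibition at least 30% at 10 µM, raw YFP signal under a set limit, fluorescence ratio 0.5 to 1.5; inactive = the rest.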 Many of the other results were omitted from the sample, so actives are more common in it than they were.

Molecular target: Sentrin-specific protease 1 (Homo sapiens) (UniProt Q9P0U3)
Sequence (Q9P0U3 419-644 limits assumed): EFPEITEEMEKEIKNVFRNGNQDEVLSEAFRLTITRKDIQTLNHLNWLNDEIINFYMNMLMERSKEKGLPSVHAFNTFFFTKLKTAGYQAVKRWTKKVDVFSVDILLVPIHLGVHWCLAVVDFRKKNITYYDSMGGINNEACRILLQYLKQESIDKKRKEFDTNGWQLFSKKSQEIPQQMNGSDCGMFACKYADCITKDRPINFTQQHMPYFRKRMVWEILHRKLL
Test: blockers of SENP1 SUMO protease activity – biochemical, FRET, uHTS, primary screen (AID 624204);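 note: 0% = enzyme with DMSO and 100% = no enzyme wells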
Details: recombinant SENP1 catalytic domain, CyPet-SUMO1-YPet FRET cleavage; at 10 µM; hits give high values
Summary of the method: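 Compound: 10 µM single point, 0.5% DMSO; Test system: hSENP1 catalytic domain, recombinant; Timing: 50 min reaction at room temperature; Technique: FRET, CFP and YFP emission; Control set: no-enzyme wells low, DMSO-plus-enzyme wells high control.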

inhibition, active:
COC(=O)N/N=C/c1c[n+]([O-])c2ccccc2[n+]1[O-] 58.5%

inhibition, inactive:
Cc1cccc(C)c1NC(=O)C(c1cccc2ccccc12)n1c(=O)c(-c2ccco2)nc2ccccc21 (configuration not stated) -49.2%, CCOc1cc(/C=C2\C(=N)N3N=C(C)SC3=NC2=O)ccc1OCCOc1ccccc1 -3.15%, CCC1CCCCN1CCNC(=O)c1[nH]c(C)c(C(C)=O)c1C (configuration not stated) -5.33%, NS(=O)(=O)c1ccc(NC(=O)COC(=O)c2c3c(nc4ccccc24)/C(=C\c2ccc4c(c2)OCO4)CCC3)cc1 -24.4%, O=C(Cc1ccc(Cl)cc1)NC(=S)Nc1ccccc1O 0.309%, Cc1ccc(Cn2nnc3c(=O)[nH]c(C4CCN(S(=O)(=O)/C=C/c5ccccc5)CC4)nc32)cc1 -2.14%, CCN1C(=O)/C(=C2\SC(N3CCCCC3)=NC2=O)c2ccccc21 1.36%, COc1ccc(CC(=O)N[C@@H]2c3cc(OC)c(OC)cc3C[C@H]2OCc2ccccc2)cc1 2.95%, O=C(CCNS(=O)(=O)c1cccs1)N1CCN(c2ccc(F)cc2)CC1 7.35%, Clc1cccc(Cc2c(-c3cccc(Cl)c3)nc3ccc(Cl)cn23)c1 18.5%, CC1CCN(C2=NC(=O)/C(=C/c3cn[nH]c3-c3ccccc3)S2)CC1 -1.05%, O=C1C=C(c2cccc(Cl)c2)C[C@@H](c2ccc(F)cc2)C1 1.33%, COCC(C)NC(=O)c1ccc(-n2nc(C(F)(F)F)cc2-c2cccs2)cc1 (configuration not stated) -1.75%, COc1ccc(S(=O)(=O)N(C)C[C@H]2OCc3cnnn3CCCC(=O)N([C@H](C)CO)C[C@H]2C)cc1 0.96%, COC1C(CO)OC(n2cnc3c(=S)nc(N)[nH]c32)C1O (configuration not stated) 0.119%, Brc1cc(/C=N/n2cnnc2)oc1Br 2.85%, O=C1CCC[C@@H]2CC(N3CCCCC3)C[C@@H]3CCN1[C@H]23 (some centres not stated) -1.06%, O=C(c1cccs1)N(Cc1cc2ccccc2[nH]c1=O)CC1CCCO1 (configuration not stated) 0.621%, Fc1cccc(Cc2c(-c3ccc(Cl)cc3)nc3ccc(Cl)cn23)c1 9.99%, COC(=O)c1ccc(NC(=O)CSc2nncn2-c2cccnc2)cc1 -5.21%, COc1ccc2oc(C(=O)OCC(=O)N(CC(C)C)c3c(N)n(Cc4ccccc4)c(=O)[nH]c3=O)c(C)c2c1 -9.9%, Cc1ccc(CN2CCN(Cc3cccc(C)n3)CC2CCO)cc1 (configuration not stated) -3.82%, O=C(Nc1ccc2c(c1)OCCO2)C1c2ccccc2OCC(=O)N1Cc1ccccn1 (configuration not stated) -6.74%, O=C(CC1CCCCC1)Nc1c2c(nn1-c1ccc(F)cc1)CS(=O)(=O)C2 -0.662%, CCN(CC)S(=O)(=O)c1ccc2c3c(cccc13)C(=O)S2 -5.16%, Cc1ccc(S(=O)(=O)NC2CCCCCC2)cc1C(N)=O 1.4%
